From ChEMBL document CHEMBL2177011, “Discovery, synthesis, and biological evaluation of orally active pyrrolidone derivatives as novel inhibitors of p53-MDM2 protein-protein interaction” (J Med Chem, 2012)

Columns and labels:
[1] = biological target: Tumour suppressor p53/oncoprotein Mdm2 (Homo sapiens, UniProt Q00987); assay: (§1) Inhibition of p53-MDM2 interaction after 1 hr by fluorescence polarization assay; type: protein assay
[2] = biological target: Tumour suppressor protein p53/Mdm4 (Homo sapiens, UniProt O15151); assay: (§2) Inhibition of p53-MDMX interaction after 1 hr by fluorescence polarization assay; type: protein assay
Chain of Tumour suppressor protein p53/Mdm4 (Homo sapiens, UniProt O15151) (P04637 whole entry): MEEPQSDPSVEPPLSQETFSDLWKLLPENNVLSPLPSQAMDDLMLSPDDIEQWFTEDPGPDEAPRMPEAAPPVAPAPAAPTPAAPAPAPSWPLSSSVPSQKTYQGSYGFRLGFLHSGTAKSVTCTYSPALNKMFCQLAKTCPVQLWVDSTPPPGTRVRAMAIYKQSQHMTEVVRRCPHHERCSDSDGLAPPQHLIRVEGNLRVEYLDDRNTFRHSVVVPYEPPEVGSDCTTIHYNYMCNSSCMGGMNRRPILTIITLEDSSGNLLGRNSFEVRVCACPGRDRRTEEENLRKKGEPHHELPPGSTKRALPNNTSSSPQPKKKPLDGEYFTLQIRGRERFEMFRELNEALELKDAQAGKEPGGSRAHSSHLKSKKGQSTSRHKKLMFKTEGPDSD
Chain of Tumour suppressor protein p53/Mdm4 (Homo sapiens, UniProt O15151) (O15151 whole entry): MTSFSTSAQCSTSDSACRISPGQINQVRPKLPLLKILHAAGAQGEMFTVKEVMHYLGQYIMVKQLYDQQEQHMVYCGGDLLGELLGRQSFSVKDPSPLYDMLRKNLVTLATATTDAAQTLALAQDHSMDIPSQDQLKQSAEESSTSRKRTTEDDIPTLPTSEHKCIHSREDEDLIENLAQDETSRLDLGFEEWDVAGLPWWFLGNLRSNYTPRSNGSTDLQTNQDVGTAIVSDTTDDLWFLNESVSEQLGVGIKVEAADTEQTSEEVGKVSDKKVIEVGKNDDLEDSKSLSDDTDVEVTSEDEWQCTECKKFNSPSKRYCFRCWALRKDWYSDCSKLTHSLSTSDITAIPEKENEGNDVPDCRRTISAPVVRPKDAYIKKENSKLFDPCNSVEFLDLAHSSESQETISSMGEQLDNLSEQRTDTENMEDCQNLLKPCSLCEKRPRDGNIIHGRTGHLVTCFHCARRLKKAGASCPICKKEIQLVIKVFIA

U2OS = assay: Antiproliferative activity against human U2OS cells expressing wild type p53 after 72 hrs by MTT assay; type: functional, cell-based
How it was run: (§3)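 Cells seeded at 5−6 × 10⁴ per well and cultured 24 h, then exposed in triplicate wells to a range of compound concentrations for 72 h, with 0.1% DMSO as control. MTT (5 mg/mL solution) was added for 4 h at 37 °C, formazan dissolved in DMSO, absorbance read at 570 nm. Drug-free wells served as blanks; IC50 calculated.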

A549 [3] = assay: Antiproliferative activity against human A549 cells expressing wild type p53 after 72 hrs by MTT assay; type: functional, cell-based; how it was run: as §3
NCI-H1299 = assay: Antiproliferative activity against p53 deficient human NCI-H1299 cells after 72 hrs by MTT assay; type: functional, cell-based; details: NCI-H1299, 72 h; how it was run: as §3
SAOS-2 = assay: Antiproliferative activity against p53 deficient human Saos2 cells after 72 hrs by MTT assay; type: functional, cell-based; details: SAOS-2, 72 h; how it was run: as §3
[4] = biological target: Tumour suppressor protein p53/Mdm4 (Homo sapiens, UniProt P04637+O15151); assay: as §2; type: protein assay
Chain of Tumour suppressor protein p53/Mdm4 (Homo sapiens, UniProt P04637+O15151) (P04637 whole entry): as the sequence (P04637 whole entry) above
Chain of Tumour suppressor protein p53/Mdm4 (Homo sapiens, UniProt P04637+O15151) (O15151 whole entry): as the sequence (O15151 whole entry) above

[5] = biological target: Tumour suppressor p53/oncoprotein Mdm2 (Homo sapiens, UniProt P04637+Q00987); assay: as §1; type: protein assay
Chain of Tumour suppressor p53/oncoprotein Mdm2 (Homo sapiens, UniProt P04637+Q00987) (P04637 whole entry): as the sequence (P04637 whole entry) above
Chain of Tumour suppressor p53/oncoprotein Mdm2 (Homo sapiens, UniProt P04637+Q00987) (Q00987 whole entry): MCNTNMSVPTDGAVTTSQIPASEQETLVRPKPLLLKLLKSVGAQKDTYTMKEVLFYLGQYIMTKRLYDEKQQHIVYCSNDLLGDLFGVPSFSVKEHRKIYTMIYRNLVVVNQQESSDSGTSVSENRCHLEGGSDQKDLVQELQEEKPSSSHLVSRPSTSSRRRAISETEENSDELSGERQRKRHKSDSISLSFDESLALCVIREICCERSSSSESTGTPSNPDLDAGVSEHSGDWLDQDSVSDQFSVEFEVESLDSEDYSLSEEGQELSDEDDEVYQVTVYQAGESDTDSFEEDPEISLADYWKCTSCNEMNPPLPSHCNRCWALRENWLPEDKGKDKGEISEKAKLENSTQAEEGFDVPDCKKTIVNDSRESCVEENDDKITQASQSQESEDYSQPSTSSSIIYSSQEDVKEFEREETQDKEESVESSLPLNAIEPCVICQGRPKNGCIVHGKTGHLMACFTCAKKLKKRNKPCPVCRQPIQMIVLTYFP

Mus musculus = assay: Toxicity in nude BALB/C mouse assessed as mortality at 200 mg/kg, po qd for 14 days; type: organism-based; parameters: dose 200 mg/kg, route oral; details: in vivo, 336 h
How it was run: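 Male BALB/C nude mice (18−20 g) carried subcutaneous A549 implants in the right axilla. Dosing began once tumors reached 100−300 mm³, 13 days after implantation. Animals were randomized into groups of 6 per treatment and 10 controls, then given 200 mg/kg by gavage once daily for 14 consecutive days. Body weight was recorded every 4 days. Mice were sacrificed on day 29 or 33.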

A549 [6] = assay: Antitumor activity against human A549 cells expressing wild type p53 xenografted in nude BALB/C mouse assessed as inhibition of tumor growth at 200 mg/kg, po qd for 14 days; type: functional; details: A549, 336 h, read-out: TGI
How it was run: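 Male BALB/C nude mice (18−20 g) had A549 cells implanted subcutaneously in the right axilla. Dosing started on day 13, when tumors reached 100−300 mm³. Mice were randomized (6 per treatment group, 10 controls) and dosed by gavage once daily for 14 days. Caliper tumor volume (TV = 1/2 × a × b²) was taken every 4 days; relative tumor volume was used. Mice were sacrificed on day 29 or 33.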

[7] = Homo sapiens, U2OS, 72 h, read-out: IC50
[8] = Homo sapiens, A549, 72 h, read-out: IC50

Chain of Tumour suppressor p53/oncoprotein Mdm2 (Homo sapiens, UniProt Q00987) (P04637 whole entry): as the sequence (P04637 whole entry) above
Chain of Tumour suppressor p53/oncoprotein Mdm2 (Homo sapiens, UniProt Q00987) (Q00987 whole entry): as the sequence (Q00987 whole entry) above

SMILES	Ki [1]	IC50 (U2OS; [7])	IC50 (A549 [3]; [8])	IC50 (NCI-H1299)	IC50 (SAOS-2)	also measured
O=C(C1=C(Nc2ccc(F)cc2)C(=O)N(CCCn2ccnc2)C1c1ccc(Br)cc1)c1ccccc1 (stereo not drawn)	0.43 µM	30 µM	27.4 µM	25.4 µM	32.7 µM	–
O=C(C1=C(O)C(=O)N(CCc2ccccc2)C1c1ccc(Br)cc1)c1cccs1 (stereo not drawn)	12 µM	–	–	–	–	–
Cc1ccc(NC2=C(C(=O)c3ccccc3)C(c3ccc(Br)cc3)N(CCCn3ccnc3)C2=O)cc1 (stereo not drawn)	0.14 µM	24.1 µM	29.4 µM	25.8 µM	31.9 µM	–
COc1ccc(C(=O)C2=C(O)C(=O)N(c3nccs3)C2c2ccc(C)cc2)cc1 (stereo not drawn)	2.5 µM	–	–	–	–	–
O=C(C1=C(O)C(=O)N(CCCn2ccnc2)C1c1ccc(Br)cc1)c1ccc(Br)cc1 (stereo not drawn)	24.9 µM	–	–	–	–	–
O=C(C1=C(Nc2ccc(OC(F)(F)F)cc2)C(=O)N(CCCn2ccnc2)C1c1ccc(Br)cc1)c1ccccc1 (stereo not drawn)	0.12 µM	11.5 µM	20.8 µM	11.5 µM	17.9 µM	–
O=C(C1=C(O)C(=O)N(CCCn2ccnc2)C1c1ccsc1)c1ccccc1 (stereo not drawn)	–	–	–	–	–	Ki [5]: Not Active
COc1ccc(C2C(C(=O)c3ccccc3)=C(O)C(=O)N2CCCn2ccnc2)cc1 (stereo not drawn)	–	–	–	–	–	Ki [5]: Not Active
O=c1c2cnn(-c3ccccc3)c2nc(Cc2ccccc2)n1Cc1ccccc1	2.13 µM	–	–	–	–	–
O=C(C1=C(OC2CCCCC2)C(=O)N(CCCn2ccnc2)C1c1ccc(Br)cc1)c1ccccc1 (stereo not drawn)	0.49 µM	22.4 µM	31.2 µM	19.9 µM	29.7 µM	Ki [2]: 17.9 µM
O=C(C1=C(Nc2ccc(I)cc2)C(=O)N(CCCn2ccnc2)C1c1ccc(Br)cc1)c1ccccc1 (stereo not drawn)	0.27 µM	12 µM	24.5 µM	19.4 µM	23.4 µM	–
O=C(C1=C(Nc2cccc(Br)c2)C(=O)N(CCCn2ccnc2)C1c1ccc(Br)cc1)c1ccccc1 (stereo not drawn)	0.15 µM	11.9 µM	15.8 µM	11.5 µM	9.09 µM	–
O=C(C1=C(O)C(=O)N(CCCn2ccnc2)C1c1ccc(Cl)nc1)c1ccccc1 (stereo not drawn)	–	–	–	–	–	Ki [5]: Not Active
O=C(C1=C(O)C(=O)N(CCCn2ccnc2)C1c1ccc(Br)cc1)c1ccccc1Cl (stereo not drawn)	–	–	–	–	–	Ki [5]: Not Active
O=C(C1=C(NCc2ccccc2)C(=O)N(CCCn2ccnc2)C1c1ccc(Br)cc1)c1ccccc1 (stereo not drawn)	0.47 µM	32.5 µM	52.8 µM	25.3 µM	31.6 µM	–
O=C(C1=C(O)C(=O)N(CCCn2ccnc2)C1c1cccc(O)c1)c1ccccc1 (stereo not drawn)	–	–	–	–	–	Ki [5]: Not Active
c1ccc(CN2CCN(Cc3ccccc3)C2c2cccnc2)cc1	1.76 µM	–	–	–	–	–
O=C(C1=C(O)C(=O)N(CCCn2ccnc2)C1c1ccco1)c1ccccc1 (stereo not drawn)	–	–	–	–	–	Ki [5]: Not Active
CC(C)OC1=C(C(=O)c2ccccc2)C(c2ccc(Br)cc2)N(CCCn2ccnc2)C1=O (stereo not drawn)	–	24.8 µM	8.72 µM	18.9 µM	23 µM	Activity (Mus musculus): Non-toxic; inhibition in vivo at 200 mg/kg (A549 [6]): 40%
O=C(C1=C(O)C(=O)N(CCCn2ccnc2)C1c1ccc2ccccc2c1)c1ccccc1 (stereo not drawn)	–	–	–	–	–	Ki [5]: Not Active

SMILES	Ki [1]	IC50 (U2OS; [7])	IC50 (A549 [3]; [8])	IC50 (NCI-H1299)	IC50 (SAOS-2)	also measured
C[C@@H](NC1=C(C(=O)c2ccccc2)[C@H](c2ccc(Br)cc2)N(CCCn2ccnc2)C1=O)c1ccccc1	–	30.8 µM	15.7 µM	17 µM	13.2 µM	–
O=C(C1=C(O)C(=O)N(CCCn2ccnc2)C1c1cccnc1)c1ccccc1 (stereo not drawn)	–	–	–	–	–	Ki [5]: Not Active
O=C(C1=C(Nc2ccc(Br)cc2)C(=O)N(CCCn2ccnc2)C1c1ccc(Br)cc1)c1ccccc1 (stereo not drawn)	0.19 µM	13 µM	22.2 µM	19.2 µM	23.8 µM	–
O=C(CSc1nnc(-c2ccc(O)cc2)n1-c1ccccc1)Nc1ccccc1	86 µM	–	–	–	–	–
O=C(C1=C(OCc2ccccc2)C(=O)N(CCCn2ccnc2)C1c1ccc(Br)cc1)c1ccccc1 (stereo not drawn)	2.07 µM	–	–	–	–	Ki [4]: Not Active
CCCCCOC1=C(C(=O)c2ccccc2)C(c2ccc(Br)cc2)N(CCCn2ccnc2)C1=O (stereo not drawn)	0.34 µM	9.14 µM	7.29 µM	10.3 µM	9.99 µM	Ki [4]: Not Active
O=C(C1=C(Nc2ccccc2Br)C(=O)N(CCCn2ccnc2)C1c1ccc(Br)cc1)c1ccccc1 (stereo not drawn)	0.15 µM	16.9 µM	20.1 µM	15.6 µM	19.6 µM	–
O=C(C1=C(O)C(=O)N(Cc2cccnc2)C1c1ccc(Cl)cc1)c1ccccc1 (stereo not drawn)	0.57 µM	–	–	–	–	–
O=C(C1=C(O)C(=O)N(CCCn2ccnc2)C1c1ccc(Br)cc1)c1ccc(Cl)cc1 (stereo not drawn)	0.91 µM	–	–	–	–	–
O=C(C1=C(O)C(=O)N(CCCn2ccnc2)C1c1ccccn1)c1ccccc1 (stereo not drawn)	–	–	–	–	–	Ki [5]: Not Active
COc1ccc(CCN2C(=O)C(O)=C(C(=O)c3cccs3)C2c2ccc(C)cc2)cc1 (stereo not drawn)	48.8 µM	–	–	–	–	–
O=C(C1=C(O)C(=O)N(CCCn2ccnc2)C1c1ccc(Br)cc1)c1ccc(F)cc1 (stereo not drawn)	1.46 µM	–	–	–	–	–
O=C(C1=C(O)C(=O)N(CCCn2ccnc2)C1c1cccs1)c1ccccc1 (stereo not drawn)	–	–	–	–	–	Ki [5]: Not Active
O=C(C1=C(O)C(=O)N(CCCn2ccnc2)C1c1ccc(Cl)cc1)c1ccc2c(c1)OCCO2 (stereo not drawn)	1.37 µM	–	–	–	–	–
O=C(C1=C(O)C(=O)N(CCCn2ccnc2)C1c1ccc(Br)cc1)c1ccc(I)cc1 (stereo not drawn)	3.59 µM	–	–	–	–	–
O=C(C1=C(O)C(=O)N(CCCn2ccnc2)C1c1ccccc1O)c1ccccc1 (stereo not drawn)	–	–	–	–	–	Ki [5]: Not Active
O=C(C1=C(Nc2ccc(Cl)cc2)C(=O)N(CCCn2ccnc2)C1c1ccc(Br)cc1)c1ccccc1 (stereo not drawn)	0.23 µM	22.8 µM	29.9 µM	25 µM	24.8 µM	–
CCOc1ccc(NC2=C(C(=O)c3ccccc3)C(c3ccc(Br)cc3)N(CCCn3ccnc3)C2=O)cc1 (stereo not drawn)	0.35 µM	26.2 µM	20.2 µM	19.9 µM	30.9 µM	–
O=C(C1=C(Nc2ccccc2)C(=O)N(CCCn2ccnc2)C1c1ccc(Br)cc1)c1ccccc1 (stereo not drawn)	0.14 µM	25.7 µM	24.1 µM	21.2 µM	24.4 µM	–

More lines, main results first:

Ki [1]	IC50 (U2OS; [7])	IC50 (A549 [3]; [8])	IC50 (NCI-H1299)	SMILES	IC50 (SAOS-2)	also measured
1.34 µM	–	–	–	COCCOC1=C(C(=O)c2ccccc2)C(c2ccc(Br)cc2)N(CCCn2ccnc2)C1=O (stereo not drawn)	–	Ki [2]: 2.11 µM
0.78 µM	–	–	–	Cc1ccc(C2C(C(=O)c3ccccc3)=C(O)C(=O)N2CCCn2ccnc2)cc1 (stereo not drawn)	–	–
2.54 µM	–	–	–	O=C(C1=C(O)C(=O)N(CCCn2ccnc2)C1c1ccc(Br)cc1)c1ccc([N+](=O)[O-])cc1 (stereo not drawn)	–	–
10.7 µM	–	–	–	Cc1ccc(C2C(C(=O)c3ccccc3)=C(O)C(=O)N2CCCn2ccnc2)c(C)c1 (stereo not drawn)	–	–
0.81 µM	–	–	–	O=C(C1=C(O)C(=O)N(CCCn2ccnc2)C1c1ccc(C(F)(F)F)cc1)c1ccccc1 (stereo not drawn)	–	–
23.3 µM	–	–	–	O=C(C1=C(O)C(=O)N(CCCn2ccnc2)C1c1ccc(Cl)cc1)c1ccccc1 (stereo not drawn)	–	–
0.29 µM	–	73.1 µM	20 µM	O=C(C1=C(O)C(=O)N(CCCn2ccnc2)C1c1ccc(Br)cc1)c1ccccc1 (stereo not drawn)	31.6 µM	IC50 (U2OS; u2os): Not Active; Ki [4]: Not Active
0.91 µM	–	–	–	Cc1cc(C)cc(C2C(C(=O)c3ccccc3)=C(O)C(=O)N2CCCn2ccnc2)c1 (stereo not drawn)	–	–
10.9 µM	–	–	–	CC(C)(C)c1ccc(C2C(C(=O)c3ccccc3)=C(O)C(=O)N2CCCn2ccnc2)cc1 (stereo not drawn)	–	–
15.3 µM	–	–	–	O=C(C1=C(O)C(=O)N(CCCn2ccnc2)C1c1ccc(Br)cc1)c1ccccc1[N+](=O)[O-] (stereo not drawn)	–	–
39.4 µM	–	–	–	O=C(C1=C(O)C(=O)N(CCCn2ccnc2)C1c1ccc(Cl)cc1Cl)c1ccccc1 (stereo not drawn)	–	–
0.69 µM	21.9 µM	35.2 µM	28.9 µM	CCOC1=C(C(=O)c2ccccc2)C(c2ccc(Br)cc2)N(CCCn2ccnc2)C1=O (stereo not drawn)	31.7 µM	Ki [2]: 38.9 µM
0.47 µM	32.4 µM	18.5 µM	17.1 µM	CCCCOC1=C(C(=O)c2ccccc2)C(c2ccc(Br)cc2)N(CCCn2ccnc2)C1=O (stereo not drawn)	11.6 µM	Ki [4]: Not Active
0.83 µM	–	–	–	O=C(C1=C(O)C(=O)N(CCCn2ccnc2)C1c1cccc([N+](=O)[O-])c1)c1ccccc1 (stereo not drawn)	–	–
0.7 µM	–	–	–	O=C(C1=C(O)C(=O)N(CCCn2ccnc2)C1c1ccc([N+](=O)[O-])cc1)c1ccccc1 (stereo not drawn)	–	–
0.048 µM	149 µM	–	168 µM	NC1=C(C(=O)c2ccccc2)C(c2ccc(Br)cc2)N(CCCn2ccnc2)C1=O (stereo not drawn)	107 µM	IC50 (A549 [3]; a549): Not Active; Ki [4]: Not Active
0.43 µM	–	–	–	O=C(C1=C(O)C(=O)N(CCCn2ccnc2)C1c1ccccc1Br)c1ccccc1 (stereo not drawn)	–	–
0.88 µM	–	–	–	O=C(C1=C(O)C(=O)N(CCCn2ccnc2)C1c1ccc(F)cc1)c1ccccc1 (stereo not drawn)	–	–
6.97 µM	–	–	–	CCCOC1=C(C(=O)c2ccccc2)C(c2ccc(Br)cc2)N(CCCn2ccnc2)C1=O (stereo not drawn)	–	Ki [2]: 9.32 µM
